Measured values as given in ChEMBL document CHEMBL1138681, “Identification of structurally diverse growth hormone secretagogue agonists by virtual screening and structure-activity relationship analysis of 2-formylaminoacetamide derivatives” (J Med Chem, 2004).
Activity calls are given as the source filed them. The calls are words filed in the database; no cut-off is given here.

How the values were obtained:
[1] = biological target: T1, Growth hormone secretagogue receptor type 1 (Homo sapiens, UniProt Q92847); assay: Tested for growth hormone secretagogue activity in A93 cell line using a calcium flux assay at 10 uM (Relative to compound T1); NA means not active; type: functional, cell-based
T1 sequence (Q92847 whole entry): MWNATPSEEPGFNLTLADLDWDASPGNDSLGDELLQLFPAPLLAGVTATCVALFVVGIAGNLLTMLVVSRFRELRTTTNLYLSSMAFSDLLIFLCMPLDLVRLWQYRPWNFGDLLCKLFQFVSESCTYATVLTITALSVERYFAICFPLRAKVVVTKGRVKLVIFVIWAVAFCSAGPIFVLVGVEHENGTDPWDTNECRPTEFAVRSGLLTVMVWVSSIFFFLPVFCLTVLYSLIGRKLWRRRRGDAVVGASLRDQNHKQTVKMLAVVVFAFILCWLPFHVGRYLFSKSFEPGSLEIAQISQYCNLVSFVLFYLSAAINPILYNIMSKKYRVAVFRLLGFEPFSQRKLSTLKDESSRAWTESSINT

[2] = biological target: T1, Growth hormone secretagogue receptor type 1; assay: Binding affinity for human growth hormone secretagogue receptor using [125I]ghrelin; NA means not active
Summary of the method: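 Radioligand displacement with (125I)ghrelin (human) at GHS receptor, run by a contract lab following published methods; Ki values reported; binding curves in supplement.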

[3] = biological target: T1, Growth hormone secretagogue receptor type 1; assay: Tested for growth hormone secretagogue activity in A93 cell line using a calcium flux assay at 10 uM (Relative to compound T1); type: functional, cell-based
[4] = biological target: T1, Growth hormone secretagogue receptor type 1; assay: Binding affinity for human growth hormone secretagogue receptor was determined using [125I]ghrelin
Summary of the method: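 Competition binding with (125I)ghrelin (human) at the GHS receptor, run by a contract laboratory following published methods. Ki values were derived from binding curves.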

O=C(NC1CCCCC1)C(c1ccc(F)cc1)N(C(=O)c1ccc(-c2ccccc2)[nH]1)C1CCCCC1 (stereo unspecified)
Activity [1]: inactive

CCN(CC)CCN(C(=O)c1ccc(CN2CCCCC2)o1)C(C(=O)NC1CCCCC1)c1ccc(F)cc1 (stereo unspecified)
Ki [2]: Not Active

O=C(NC1CCCC1)C(c1ccncc1)N(CCCN1CCOCC1)C(=O)c1ccc(-c2ccccc2)[nH]1 (stereo unspecified)
Activity [1]: inactive

CCN(CC)CCCN(C(=O)c1ccc(-c2ccccc2)[nH]1)C(C(=O)NC1CCCCC1)c1cccs1 (stereo unspecified)
Activity [1]: inactive

COc1ccc(CN(C(=O)c2ccc(-c3ccccc3)[nH]2)C(C(=O)NC2CCCCC2)c2ccc(F)cc2)cc1 (stereo unspecified)
Activity [1]: inactive

CC(C)(C)NC(=O)C(c1ccc(F)cc1)N(CCCN1CCOCC1)C(=O)c1ccc(-c2ccccc2)[nH]1 (stereo unspecified)
Ki [2]: Not Active

CCN(CC)CCCN(C(=O)CCN1CCCc2ccccc21)C(C(=O)NC1CCCCC1)c1ccc(F)cc1 (stereo unspecified)
Activity [3]: 0.31
Ki [4]: 2030 nM

CCN(CC)CCCN(C(=O)c1ccc(-c2ccccc2)[nH]1)C(C(=O)NC1CCCCC1)c1ccc(C)cc1 (stereo unspecified)
Activity [1]: inactive

CCN(CC)CCCN(C(=O)c1ccc(-c2ccccc2)[nH]1)C(C(=O)NC1CCCCC1)c1cc(OC)ccc1OC (stereo unspecified)
Activity [1]: inactive

CCN(CC)CCCN(C(=O)c1ccc(-c2ccccc2)[nH]1)C(C)C(=O)NC1CCCCC1 (stereo unspecified)
Activity [3]: 0.96
Ki [4]: 1920 nM

O=C(NC1CCCCC1)C(c1ccc(F)cc1)N(CCN1CCOCC1)C(=O)c1ccc(-c2ccccc2)[nH]1 (stereo unspecified)
Activity [1]: inactive

O=C(NC1CCCCC1)C(c1ccc(F)cc1)N(CCCN1CCOCC1)C(=O)c1ccc(-c2ccccc2)[nH]1 (stereo unspecified)
Ki [2]: Not Active

CCN(CC)CCCN(C(=O)c1ccc(-c2ccccc2)[nH]1)C(Cc1ccc(C)o1)C(=O)NC1CCCCC1 (stereo unspecified)
Activity [3]: 0.28
Ki [4]: 1170 nM

CCN(CC)CCN(C(=O)c1ccc(-c2ccccc2)[nH]1)C(C(=O)NC1CCCCC1)c1ccc(F)cc1 (stereo unspecified)
Activity [3]: 0.24
Ki [4]: 1370 nM

CCN(CC)CCCN(C(=O)c1ccc(-c2ccccc2)[nH]1)C(C(=O)NC1CCCCC1)c1cc(OC)c(OC)c(OC)c1 (stereo unspecified)
Activity [1]: inactive

CCN(CC)CCCN(C(=O)Cn1nnc(-c2ccc(OC)c(OC)c2)n1)C(C(=O)NC1CCCCC1)c1ccc(F)cc1 (stereo unspecified)
Activity [1]: inactive

CCN(CC)CCCN(C(=O)c1ccc(-c2ccccc2)[nH]1)C(C(=O)NCc1ccc(F)cc1)c1ccc(F)cc1 (stereo unspecified)
Activity [3]: 0.45
Ki [4]: 1150 nM

CCN(CC)CCCN(C(=O)c1snc(C(N)=O)c1N)C(C(=O)NC1CCCCC1)c1ccc(F)cc1 (stereo unspecified)
Activity [1]: inactive

O=C(NC1CCCCC1)C(c1ccc(F)cc1)N(C(=O)c1ccc(-c2ccccc2)[nH]1)c1ccccc1 (stereo unspecified)
Activity [1]: inactive

CCN(CC)CCN(C(=O)c1ccc(CN2CCCCC2)o1)C(C(=O)NC1CCCCC1)c1ccc(N(C)C)cc1 (stereo unspecified)
Activity [1]: inactive

O=C(NC1CCCCC1)C(c1ccc(F)cc1)N(CCCN1CCOCC1)C(=O)c1ccc(CN2CCOCC2)o1 (stereo unspecified)
Activity [1]: inactive

CCCCC(C(=O)NC1CCCCC1)N(CCCN(CC)CC)C(=O)c1ccc(-c2ccccc2)[nH]1 (stereo unspecified)
Activity [3]: 1.6
Ki [4]: 280 nM

CCN(CC)CCN1C(=O)[C@@](O)(c2ccccc2Cl)c2c1cc(C(N)=O)cc2C(F)(F)F
IC50 [4]: 1.2 nM

CCN(CC)CCCN(C(=O)c1ccc(-c2ccccc2)[nH]1)C(C(=O)NC1CCCCC1)c1ccc(F)cc1 (stereo unspecified)
Activity [3]: 0.57
Ki [4]: 1290 nM

CCOc1ccc(C(C(=O)NC2CCCCC2)N(CCCN(CC)CC)C(=O)c2ccc(-c3ccccc3)[nH]2)cc1 (stereo unspecified)
Activity [1]: inactive

COc1ccc(CN(C(=O)c2ccc(-c3ccccc3)[nH]2)C(C)C(=O)NC2CCCCC2)cc1 (stereo unspecified)
Activity [1]: inactive

CCOC(=O)CN(C(=O)c1ccc(-c2ccccc2)[nH]1)C(C)C(=O)NC1CCCCC1 (stereo unspecified)
Activity [1]: inactive

CCN(CC)CCCN(C(=O)c1ccc(-c2ccccc2)[nH]1)C(C(=O)NC1CCCCC1)c1ccc(OC)c(OC)c1 (stereo unspecified)
Activity [3]: 0.32
Ki [4]: 2630 nM

CCN(CC)CCCN(C(=O)c1ccc(-c2ccccc2)[nH]1)C(C(=O)NC1CCCCC1)c1ccncc1 (stereo unspecified)
Activity [3]: 1.16
Ki [4]: 910 nM

O=C(NC1CCCC1)C(c1ccncc1)N(C(=O)c1ccc(-c2ccccc2)[nH]1)c1ccccc1 (stereo unspecified)
Activity [1]: inactive

CCN(CC)CCCN(C(=O)c1ccc(-c2ccccc2)[nH]1)C(C(=O)NC1CCCCC1)c1ccc(O)cc1 (stereo unspecified)
Activity [3]: 0.52
Ki [4]: 1320 nM

CCN(CC)CCN(C(=O)c1ccc(-c2ccccc2)[nH]1)C(C(=O)NC1CCCCC1)c1c[nH]c2ccccc12 (stereo unspecified)
Activity [1]: inactive

CCN(CC)CCCN(C(=O)c1ccc(-c2ccccc2)[nH]1)C(C)C(=O)NC(C)(C)C (stereo unspecified)
Activity [3]: 0.38
Ki [4]: 1180 nM

Cc1ccc(CC(C(=O)NC2CCCCC2)N(Cc2ccccc2)C(=O)c2ccc(-c3ccccc3)[nH]2)o1 (stereo unspecified)
Activity [1]: inactive

CCN(CC)CCCN(C(=O)c1ccc(-c2ccccc2)[nH]1)C(C(=O)NC1CCCCC1)c1ccco1 (stereo unspecified)
Activity [1]: inactive

Cc1ccc(CC(C(=O)NC2CCCCC2)N(C(=O)c2ccc(-c3ccccc3)[nH]2)C2CCCC2)o1 (stereo unspecified)
Activity [1]: inactive

CCCC(C(=O)NC1CCCCC1)N(CCCN(CC)CC)C(=O)c1ccc(-c2ccccc2)[nH]1 (stereo unspecified)
Activity [3]: 1.37
Ki [4]: 870 nM

CCC(C(=O)NC1CCCCC1)N(CCCN(CC)CC)C(=O)c1ccc(-c2ccccc2)[nH]1 (stereo unspecified)
Activity [3]: 1.23
Ki [4]: 220 nM
